Data taken from ChEMBL document CHEMBL2202972, “Synthesis and biological evaluation of 2-substituted-4-(3',4',5'-trimethoxyphenyl)-5-aryl thiazoles as anticancer agents” (Bioorg Med Chem, 2012).

How the values were obtained:
Jurkat = assay: Antiproliferative activity against human Jurkat cells after 72 hrs by MTT assay; format: functional, cell-based
In short: (§1)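 Cells seeded at 8 × 10³ per well and incubated 18 h at 37 °C, 5% CO₂, then exposed to a range of compound concentrations for 72 h at 37 °C. Jurkat and HL-60 were grown in RPMI-1640, the others in DMEM, with penicillin, streptomycin and 10% FBS. DMSO stocks (10 mM); DMSO ≤0.25% final. Viability by MTT. […] Mean ± SE of ≥3 independent experiments.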

HeLa = assay: Antiproliferative activity against human HeLa cells after 72 hrs by MTT assay; format: functional, cell-based
HT-29 = assay: Antiproliferative activity against human HT-29 cells after 72 hrs by MTT assay; format: functional, cell-based; settings: HT-29, 72 h
HL-60 = assay: Antiproliferative activity against human HL60 cells after 72 hrs by MTT assay; format: functional, cell-based; settings: HL-60, 72 h
MCF7 = assay: Antiproliferative activity against human MCF7 cells after 72 hrs by MTT assay; format: functional, cell-based; settings: MCF7, 72 h
A549 [1] = assay: Antiproliferative activity against human A549 cells after 72 hrs by MTT assay; format: functional, cell-based; settings: A549, 72 h
[2] = Inhibition of bovine brain tubulin polymerization preincubated for 15 mins by turbidimetric analysis; parameters: species or system Bos taurus
In short: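 Bovine brain tubulin (10 μM) in glutamate buffer preincubated with varying compound concentrations for 15 min at 30 °C, then chilled to 0 °C. GTP 0.4 mM added and mixtures warmed to 30 °C in a spectrophotometer; assembly followed by turbidity at 350 nm.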

LoVo [3] = assay: Antiproliferative activity against human LoVo cells after 72 hrs by MTT assay; format: functional, cell-based; in short: as §1
Bos taurus = species: Bos taurus; assay: Displacement of [3H]colchicine from tubulin in bovine brain at 5 uM DEAE-cellulose filter method
A549 [4] = assay: Resistance ratio of IC50 for human taxol-resistant A549-T12 cells expressing tubulin mutant gene to IC50 for human A549 cells; format: functional
LoVo [5] = assay: Resistance ratio of IC50 for human doxorubicin-resistant LoVo/DX cells overexpressing P-glycoprotein to IC50 for human LoVo cells; format: functional
[6] = Antiproliferative activity against human doxorubicin-resistant LoVo/DX cells overexpressing P-glycoprotein after 72 hrs by MTT assay; format: functional, cell-based
In short: (§2)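 Resistant sublines cultured under selection: LoVo^Doxo (doxorubicin-resistant LoVo subclone) in complete Ham's F12 with doxorubicin 0.1 μg/mL; A549-T12 in complete DMEM with taxol 12 nM. Seeded at 8 × 10³ per well, 18 h preincubation, then 72 h compound exposure at 37 °C. MTT read-out.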

CCRF-CEM [7] = assay: Resistance ratio of IC50 for human vinblastine-resistant CEM/VBL100 cells overexpressing P-glycoprotein to IC50 for human CEM cells; format: functional
CCRF-CEM [8] = assay: Antiproliferative activity against human CEM cells after 72 hrs by MTT assay; format: functional, cell-based
[9] = Antiproliferative activity against human vinblastine-resistant CEM/VBL100 cells overexpressing P-glycoprotein after 72 hrs by MTT assay; format: functional, cell-based; settings: CEM/VBL100, 72 h
[10] = Antiproliferative activity against human taxol-resistant A549-T12 cells expressing tubulin mutant gene after 72 hrs by MTT assay; format: functional, cell-based; settings: A549, 72 h; in short: as §2

Structure (SMILES)	IC50 (Jurkat) [nM]	IC50 (HeLa) [nM]	IC50 (HT-29) [nM]	IC50 (HL-60) [nM]	IC50 (MCF7) [nM]	IC50 (A549 [1]) [nM]	IC50 [2] [nM]	IC50 (LoVo [3]) [nM]	inhibition (Bos taurus) [%]	Ratio IC50 (A549 [4])	Ratio IC50 (LoVo [5])	IC50 [6] [nM]	Ratio IC50 (CCRF-CEM [7])	IC50 (CCRF-CEM [8]) [nM]	IC50 [9] [nM]	IC50 [10] [nM]
CNc1nc(-c2cc(OC)c(OC)c(OC)c2)c(-c2ccc(OC)cc2)s1	34.3	70.1	6.3	27.3	37.6	138	1300	190	61	0.9	0.8	152	1.5	10	15	125
COc1cccc2c1C(=O)c1c(O)c3c(c(O)c1C2=O)C[C@@](O)(C(=O)CO)C[C@@H]3O[C@H]1C[C@H](N)[C@H](O)[C@H](C)O1 [DOXORUBICIN]												13200				
COc1cc(-c2nc(N(C)C)sc2-c2ccc(C(F)(F)F)cc2)cc(OC)c1OC	> 10000	> 10000	> 10000	> 10000	> 10000	> 10000	> 20000									
CC[C@]1(O)C[C@@H]2CN(CCc3c([nH]c4ccccc34)[C@@](C(=O)OC)(c3cc4c(cc3OC)N(C)[C@H]3[C@@](O)(C(=O)OC)[C@H](OC(C)=O)[C@]5(CC)C=CCN6CC[C@]43[C@@H]65)C2)C1 [VINBLASTINE]													256.2			
CCOc1ccc(-c2sc(N(C)C)nc2-c2cc(OC)c(OC)c(OC)c2)cc1	4150	3260	6030	303	> 10000	> 10000	> 20000									

Second part, led by results:

IC50 (Jurkat) [nM]	IC50 (HeLa) [nM]	IC50 (HT-29) [nM]	IC50 (HL-60) [nM]	IC50 (MCF7) [nM]	IC50 (A549 [1]) [nM]	IC50 [2] [nM]	Structure (SMILES)	IC50 (LoVo [3]) [nM]	inhibition (Bos taurus) [%]	Ratio IC50 (A549 [4])	Ratio IC50 (LoVo [5])	IC50 [6] [nM]	Ratio IC50 (CCRF-CEM [7])	IC50 (CCRF-CEM [8]) [nM]	IC50 [9] [nM]	IC50 [10] [nM]
3010	3400	1240	3170	7280	4560		CNc1nc(-c2cc(OC)c(OC)c(OC)c2)c(-c2ccc(C(F)(F)F)cc2)s1									
836	1400	729	2570	2380	2900	> 20000	COc1cc(-c2nc(N(C)C)sc2-c2ccc3ccccc3c2)cc(OC)c1OC									
51.1	128	38.2	143	21.1	151	960	CNc1nc(-c2cc(OC)c(OC)c(OC)c2)c(-c2ccc3ccccc3c2)s1		78							
